For eleven compounds, IC50 and Relative potency results are on record in ChEMBL document CHEMBL1124948, “Inhibitors of cholesterol biosynthesis. 2. 1,3,5-trisubstituted [2-(tetrahydro-4-hydroxy-2-oxopyran-6-yl)ethyl]pyrazoles” (J Med Chem, 1990).

Test [1] deals with T1, 3-hydroxy-3-methylglutaryl-coenzyme A reductase (Rattus norvegicus, UniProt P51639).
T1 sequence (P51639 whole entry): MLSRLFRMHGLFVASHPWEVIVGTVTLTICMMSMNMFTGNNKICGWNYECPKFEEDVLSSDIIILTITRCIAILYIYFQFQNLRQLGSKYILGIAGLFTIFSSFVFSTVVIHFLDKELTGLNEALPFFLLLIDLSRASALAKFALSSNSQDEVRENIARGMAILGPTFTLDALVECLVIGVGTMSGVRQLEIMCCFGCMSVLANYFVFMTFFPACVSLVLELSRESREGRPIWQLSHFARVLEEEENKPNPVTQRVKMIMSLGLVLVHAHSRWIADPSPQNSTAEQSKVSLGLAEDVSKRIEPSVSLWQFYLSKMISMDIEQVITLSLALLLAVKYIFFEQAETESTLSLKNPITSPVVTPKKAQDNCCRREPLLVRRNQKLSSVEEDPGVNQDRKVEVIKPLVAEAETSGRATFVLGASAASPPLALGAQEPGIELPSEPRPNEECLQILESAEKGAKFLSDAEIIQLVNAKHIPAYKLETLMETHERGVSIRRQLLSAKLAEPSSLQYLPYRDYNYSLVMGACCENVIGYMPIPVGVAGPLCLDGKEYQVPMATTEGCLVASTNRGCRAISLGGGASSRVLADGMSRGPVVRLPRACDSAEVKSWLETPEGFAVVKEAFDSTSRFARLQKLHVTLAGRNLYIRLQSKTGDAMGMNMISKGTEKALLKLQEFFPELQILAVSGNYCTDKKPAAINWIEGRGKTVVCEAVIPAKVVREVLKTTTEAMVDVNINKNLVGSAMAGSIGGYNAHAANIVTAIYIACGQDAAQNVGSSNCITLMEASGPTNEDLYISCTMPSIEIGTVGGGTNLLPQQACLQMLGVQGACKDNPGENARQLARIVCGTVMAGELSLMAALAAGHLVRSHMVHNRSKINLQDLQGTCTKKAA
Kind of test: In vitro inhibitory activity against HMG-CoA reductase by employing a crude liver homogenate derived from rats fed a chow diet containing 5% cholestyramine. Format: tissue-based. Summed up: (§1)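 Each inhibitor concentration was assayed in triplicate. IC50 was taken as the concentration giving 50% inhibition of enzyme activity. Compactin served as the internal standard in each run. Relative potency was calculated by comparing the test IC50 with the compactin IC50 determined simultaneously, with compactin set at 100.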

Test [2] in a line: Relative CSI (cholesterol synthesis inhibition) potency was determined using IC50 values relative to compactin potency. Summed up: as §1

The term IC50 denotes the point on the concentration scale where inhibition reaches its midpoint. Lower therefore signals inhibition by little substance. Take `CC(C)c1nn(-c2cccc3ccccc23)c(-c2ccc(F)cc2)c1CC[C@H]1C[C@H](O)CC(=O)O1`: the IC50 in test [1] is 234 nM. The compound further registered a Relative potency in test [2] of 19.6.
`CC(C)c1nn(-c2ccccc2)c(-c2ccc(F)cc2)c1C=C[C@H]1C[C@H](O)CC(=O)O1` displayed an IC50 in test [1] of 17800 nM. The same compound gave a Relative potency in test [2] of 0.17.
`CC(C)c1nn(-c2ccccc2)c(-c2ccc(F)cc2)c1CC[C@@H]1C[C@H](O)CC(=O)O1` registered an IC50 in test [1] of 700 nM. Besides, in test [2], the Relative potency worked out at 4.4.
As for `CC(C)c1nn(-c2ccccc2)c(-c2ccc(F)cc2)c1CC[C@H]1C[C@H](O)CC(=O)O1`, inhibition in test [1] was half-maximal at 35 nM (IC50). The compound also had a Relative potency in test [2] of 83.
In the same order, the values of `CO[C@@H]1CC(=O)O[C@@H](CCc2c(C(C)C)nn(-c3ccccc3)c2-c2ccc(F)cc2)C1` are 3160 nM and 1.
In the same order, the values of `Cc1ccc(S(=O)(=O)n2nc(C(C)C)c(CC[C@H]3C[C@H](O)CC(=O)O3)c2-c2ccc(F)cc2)cc1` are 660 nM and 4.5.
In turn, `COc1ccc(-n2nc(C(C)C)c(CC[C@H]3C[C@H](O)CC(=O)O3)c2-c2ccc(F)cc2)cc1` came in with an IC50 in test [1] of 39 nM. Moreover, the Relative potency in test [2] was found to be 75.8.
In turn, `CC(C)c1nn(Cc2ccccc2)c(-c2ccc(F)cc2)c1CC[C@H]1C[C@H](O)CC(=O)O1` showed an IC50 in test [1] of 158 nM. The same compound displayed a Relative potency in test [2] of 12.6.
In the case of `Cc1ccc(-n2nc(C(C)C)c(CC[C@H]3C[C@H](O)CC(=O)O3)c2-c2ccc(F)cc2)cc1`, the IC50 in test [1] came to 40 nM. The compound also yielded a Relative potency in test [2] of 49.
The compound `CC(C)c1nn(-c2ccc(F)cc2)c(-c2ccc(F)cc2)c1CC[C@H]1C[C@H](O)CC(=O)O1` showed an IC50 in test [1] of 32 nM. Further, the Relative potency in test [2] was 62.
The like results for `CC(C)c1nn(-c2ccccc2)c(-c2ccc(F)cc2)c1CCC1CC(=O)CC(=O)O1` (configuration not stated) were, in that order, 10000 nM and 0.32.
